PG9 binder: binds the HIV-1 gp120 antibody PG9; inhibition, % at 6.7 µM; 360,000 tested, 0.43% active; TR-FRET gp120-PG9 antibody binding; in the data active = inhibition above about 8.5%
MC4R antag cAMP: antagonists of human melanocortin 4 receptor (MC4R); 360,000 tested, 0.48% active; P32245; inhibition, % at 6.5 µM; MC4R-expressing cells, MTII-stimulated cAMP, LANCE TR-FRET; AID 540295;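 active = inhibition above its plate's cutoff, the mean of tested wells on that plate plus 3 SD, cut at about 29% in these data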;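 also: 0% = Melanotan II alone and 100% = Melanotan II plus saturating MCL0020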
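Material – human MC4R-expressing U2OS cells · Repeats – no replicates · Detection – TR-FRET with Eu-cAMP and labeled anti-cAMP, 671 nm · Times – compound 30 min, challenge 1 h, detection 1 h · Compound – single nominal compound dose of 6.5 µM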
NR2E3 ag-1: agonists of human nuclear receptor NR2E3. GST-NR2E3/biotin-RetCOR TR-FRET, 1536-well. AID 2300. inhibition of corepressor binding, % at 4.78 µM. 320,000 tested, 0.12% active. Q9Y5X4;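 active = percent inhibition above the cutoff of mean plus 3 SD of all tested compounds, set per screening campaign, cut at about 20% in these data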;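 also: 0% = DMSO wells and 100% = biotin wells as full block of FRET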
Target sequence (Q9Y5X4 whole entry, looked up): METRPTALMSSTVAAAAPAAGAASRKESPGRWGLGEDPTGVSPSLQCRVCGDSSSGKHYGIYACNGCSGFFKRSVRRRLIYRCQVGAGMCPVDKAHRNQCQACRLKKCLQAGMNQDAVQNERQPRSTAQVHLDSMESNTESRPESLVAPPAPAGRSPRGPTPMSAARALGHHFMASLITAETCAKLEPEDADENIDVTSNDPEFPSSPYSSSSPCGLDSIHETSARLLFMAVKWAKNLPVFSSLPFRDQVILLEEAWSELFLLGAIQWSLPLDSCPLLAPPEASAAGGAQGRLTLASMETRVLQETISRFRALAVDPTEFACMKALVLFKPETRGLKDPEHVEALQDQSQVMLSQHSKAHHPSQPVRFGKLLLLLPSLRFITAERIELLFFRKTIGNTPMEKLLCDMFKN
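system = GST-tagged NR2E3 plus biotinylated RetCOR corepressor | input = 1.35 nM GST-NR2E3 | also added = 7 nM biotin-RetCOR | schedule = 5 h incubation at 4 °C | measured by = TR-FRET with europium anti-GST and streptavidin-D2, 340 nm excitation | read-out = percent loss of FRET ratio relative to control wells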
NR2E3 ag-2: agonists of human NR2E3 nuclear receptor; inhibition of corepressor binding, % at 3.98 µM; 360,000 tested, 0.35% active; CHO-S Gal4-NCOR/VP16-NR2E3 two-hybrid, luciferase; Q9Y5X4; AID 602229;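 active = inhibition above the mean of all tested compounds plus 3 SD, cut at about 70% in these data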;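 also: 0% = DMSO with NR2E3 transfected cells and 100% = cells lacking NR2E3 construct; higher means lower luciferase signal from less NR2E3 corepressor binding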
MC4R barr agon: agonists of human melanocortin 4 receptor (MC4R) beta-arrestin. U2OS MC4R beta-arrestin complementation, luminescence; percent of melanotan II response, DMSO zero. activation, % at 8.9 µM. 360,000 tested, 0.98% active;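 active = activation above a per-plate cutoff, the mean activation of sample wells on that plate plus 3 SD, cut at about 8% in these data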
NR1D1 modulator: Rev-erb alpha (human) modulation; P20393; Rev-erbα–FITC-DNA binding, fluorescence polarization, 90 min; activity, % at 10 µM; 370,000 tested, 0.79% active; AID 1259318;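 active = activity above about 14%, limit read from the data; passing the limit was not always enough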;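 also: 0% = DMSO wells with 35 nM protein and 100% = DMSO wells with 750 nM protein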
An asterisk follows results filed as active. The list is not random: actives were taken first. Their share in the collection is about 2.7%.

O=C(COc1cccc2c1CCNC2=O)Nc1cccc(C(F)(F)F)c1 was read as MC4R antag cAMP -6, NR2E3 ag-1 -2, NR2E3 ag-2 7 and MC4R barr agon 0.
COc1ccc2ccccc2c1-c1sc(Nc2ccccc2)n[n+]1-c1ccc(F)cc1 was read as PG9 binder 1, MC4R antag cAMP -4, NR2E3 ag-1 4, NR2E3 ag-2 26, MC4R barr agon 12* and NR1D1 modulator 5.
For CC(=O)OC[C@]1(OC(C)=O)C[C@@]23CC[C@H]4[C@@](C)(CCC[C@@]4(C)C(=O)O)[C@@H]2CC[C@@H]1C3 the results were PG9 binder 0, MC4R antag cAMP -2, NR2E3 ag-1 2, NR2E3 ag-2 -32, MC4R barr agon -2 and NR1D1 modulator -1.
Screening CCC(C)OC(=O)C1=C(C)NC(=O)NC1c1ccc(F)cc1 (centres undefined) returned PG9 binder -2, MC4R antag cAMP 6, NR2E3 ag-1 -2, NR2E3 ag-2 -39, MC4R barr agon -1 and NR1D1 modulator 2.
Screening NC(c1csc(Nc2ccc(C(F)(F)F)cn2)n1)C1CCCCC1 (centres undefined) returned PG9 binder 1, MC4R antag cAMP 3, NR2E3 ag-2 4, MC4R barr agon 8.9* and NR1D1 modulator 6.
For COc1cccc(-c2csc(N3CCN(CC(=O)NNC(=O)c4ccc(Br)cc4)CC3)n2)c1 the results were PG9 binder -1, MC4R antag cAMP -5, NR2E3 ag-1 1, NR2E3 ag-2 7, MC4R barr agon 10.0* and NR1D1 modulator 0.
COc1cccc(-c2csc(N3CCN(CC(=O)NNC(=O)c4ccc(Cl)cc4)CC3)n2)c1 was read as PG9 binder 0, MC4R antag cAMP 0, NR2E3 ag-1 0, NR2E3 ag-2 -6, MC4R barr agon 8.8* and NR1D1 modulator -2.
Screening COc1ccc(CC(=O)NNC(=O)c2ccc(SCc3cc(F)ccc3F)c([N+](=O)[O-])c2)cc1 returned PG9 binder 0, MC4R antag cAMP 4, NR2E3 ag-1 -1, NR2E3 ag-2 16, MC4R barr agon 9.0* and NR1D1 modulator -7.
Screening CC1(C)CC(c2csc(N)n2)CCO1 (centres undefined) returned PG9 binder 0, MC4R antag cAMP 1, NR2E3 ag-1 2, NR2E3 ag-2 7, MC4R barr agon 2 and NR1D1 modulator -5.
For O=C(O)c1cc(-c2ccc(-c3c(-c4ccc5c(c4)OCO5)noc3-c3ccsc3)cc2)nc2ccccc12 the results were PG9 binder 0, MC4R antag cAMP -6, NR2E3 ag-1 0, NR2E3 ag-2 -28, MC4R barr agon -2 and NR1D1 modulator 3.
For Cc1ccc(-c2nc3sc4c(N)ncnc4c3c3c2CCCC3)cc1 the results were PG9 binder -1, MC4R antag cAMP 6, NR2E3 ag-1 -3, NR2E3 ag-2 9, MC4R barr agon 8.4* and NR1D1 modulator 14.
Cc1ccc(S(=O)(=O)Nc2ccc(NC(=O)Nc3cccc(C(F)(F)F)c3)cc2)cc1 was read as PG9 binder 0, MC4R antag cAMP 14, NR2E3 ag-1 -1, NR2E3 ag-2 5, MC4R barr agon 9.2* and NR1D1 modulator 3.
Cc1cc(NC(=O)c2ccc(Cl)cc2)no1 was read as PG9 binder 2, MC4R antag cAMP -3, NR2E3 ag-1 4, NR2E3 ag-2 -111, MC4R barr agon 0 and NR1D1 modulator -3.
Screening Cc1nc(NC(=O)c2ccc(Cl)cc2)nc2cc3c(cc12)OCO3 returned PG9 binder 6, MC4R antag cAMP 7, NR2E3 ag-1 -3, NR2E3 ag-2 -6, MC4R barr agon -2 and NR1D1 modulator 7.
`CCn1c(=S)sc2c(=O)n(CC(=O)Nc3ccc(Cl)cc3)c(C)nc21` gave PG9 binder -1, MC4R antag cAMP 25, NR2E3 ag-1 2, NR2E3 ag-2 4, MC4R barr agon 8.6* and NR1D1 modulator 5.
For O=C(CN1CCN(c2nc(-c3ccccc3)cs2)CC1)NNC(=O)c1ccc(Br)cc1 the results were PG9 binder 0, MC4R antag cAMP 6, NR2E3 ag-1 1, NR2E3 ag-2 -9, MC4R barr agon 8 and NR1D1 modulator 3.
CC(=O)Nc1ccc(Nc2nc(-c3cc4ccccc4oc3=O)cs2)cc1 was read as PG9 binder -2, MC4R antag cAMP 12, NR2E3 ag-2 -47, MC4R barr agon 5 and NR1D1 modulator 2.
`CC(C)C(NC(=O)c1ccc2c(c1)OCCO2)c1nc2ccccc2[nH]1` (centres undefined) gave PG9 binder 0, MC4R antag cAMP 4, NR2E3 ag-1 4, NR2E3 ag-2 10, MC4R barr agon -1 and NR1D1 modulator 2.
Screening Cc1cccc(Cn2nc(C(C)(C)C)cc2C(=O)Nc2ccc(F)cc2)c1 returned PG9 binder 1, MC4R antag cAMP 5, NR2E3 ag-1 1, NR2E3 ag-2 17, MC4R barr agon 8.5* and NR1D1 modulator -1.
O=C(/C=C/c1ccc2c(c1)OCCO2)N1CCN(c2ccc(F)cc2)CC1 was read as PG9 binder 0, MC4R antag cAMP 2, NR2E3 ag-1 3, NR2E3 ag-2 6, MC4R barr agon -1 and NR1D1 modulator 5.
For CCC(=O)NC(=S)Nc1ccc(NC(=O)COc2ccc(Cl)cc2Cl)cc1 the results were MC4R antag cAMP 1, NR2E3 ag-1 3, NR2E3 ag-2 -4, MC4R barr agon 18* and NR1D1 modulator 24.
For O=C(CN(c1ccc(Cl)cc1)S(=O)(=O)c1ccccc1)N1CCN(c2ccccc2)CC1 the results were PG9 binder 0, MC4R antag cAMP 12, NR2E3 ag-1 -2, NR2E3 ag-2 -22, MC4R barr agon 9.1* and NR1D1 modulator -1.
CCCCc1nnc(NC(=O)c2oc3ccccc3c2C)s1 was read as PG9 binder 1, MC4R antag cAMP -1, NR2E3 ag-1 2, NR2E3 ag-2 -66, MC4R barr agon 9.1* and NR1D1 modulator -4.
`COc1ccc(CNC(=O)CSc2nnnn2-c2ccc(O)cc2)cc1` gave PG9 binder -1, MC4R antag cAMP 0, NR2E3 ag-1 -1, NR2E3 ag-2 2, MC4R barr agon 0 and NR1D1 modulator 0.
For COc1cc(OC)cc(-c2noc([C@@H]3O[C@H](CO)[C@@H](O)[C@H]3O)n2)c1 the results were PG9 binder 1, MC4R antag cAMP 4, NR2E3 ag-2 -10, MC4R barr agon -2 and NR1D1 modulator -4.
For CCCCCCSC1=C(C#N)C(c2ccccc2)CC(=O)N1 (centres undefined) the results were PG9 binder 0, MC4R antag cAMP 7, NR2E3 ag-1 2, NR2E3 ag-2 -15, MC4R barr agon 10* and NR1D1 modulator 3.
